Reference: ChEMBL document CHEMBL1125341, “Delta opioid antagonist activity and binding studies of regioisomeric isothiocyanate derivatives of naltrindole: evidence for delta receptor subtypes” (J Med Chem, 1992)

Key:
Mus musculus [1] = assay: Compound was tested for antagonistic activity of opioid agonist induced antinociception by using DSLET as agonist, administered icv in mice; type: functional
Summary of the method: (§1)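 Mice received isothiocyanate 10 nmol icv 24 h before testing. Agonist ED50 was then found in the abdominal stretch assay: DPDPE and DSLET given icv, morphine and U50488 given sc. Result is the ED50 ratio, treated over untreated control mice, with significance testing.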

[2] = Post wash IC50 ratio obtained by dividing the IC50 of the DADLE in presence of the antagonist by the IC50 of the agonist alone in the same tissue preparation against delta receptor in mouse vas deferens; type: functional
Summary of the method: (§2)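 Guinea pig ileum longitudinal muscle (morphine, ethylketazocine) or mouse vas deferens (DADLE). Tissue was exposed to antagonist at 100 nM, or 1 nM for one isomer, for 30 min before agonist concentration-response. Prewash ratio is agonist IC50 with antagonist over IC50 alone in the same tissue. Where the shift was significant, tissue was washed extensively and IC50 redetermined; postwash ratio is over control IC50. Mean ± SEM.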

Mus musculus [3] = assay: Compound was tested for antagonistic activity of opioid agonist induced antinociception by using DPDPE as agonist, administered icv in mice; type: functional; summary of the method: as §1
Mus musculus [4] = assay: Compound was tested for antagonistic activity of opioid agonist induced antinociception by using morphine as agonist, administered sc in mice; type: functional; summary of the method: as §1
[5] = Prewash IC50 ratio obtained by dividing the IC50 of the DADLE in presence of the antagonist by the IC50 of the agonist alone in the same tissue preparation against delta receptor in mouse vas deferens; type: functional; summary of the method: as §2
Mu-type opioid receptor [6] = molecular target: Mu-type opioid receptor (UniProt P35372); assay: Prewash IC50 ratio obtained by dividing the IC50 of the morphine in presence of the antagonist by the IC50 of the agonist alone in the same tissue preparation against opioid receptor mu in guinea pig ileum; type: functional, tissue-based; summary of the method: as §2
Mus musculus [7] = assay: Compound was tested for antagonistic activity of opioid agonist induced antinociception by using U-50,488H as agonist, administered sc in mice; type: functional; summary of the method: as §1
[8] = molecular target: Kappa-type opioid receptor (UniProt P41145); assay: Prewash IC50 ratio obtained by dividing the IC50 of the ethylketazocine in presence of the antagonist by the IC50 of the agonist alone in the same tissue preparation against opioid receptor kappa in guinea pig ileum; type: functional, tissue-based; summary of the method: as §2
Cavia porcellus = species on record: Cavia porcellus; assay: compound was evaluated for agonist activity in smooth muscle preparation of guinea pig ileum (GPI) at 1 uM concentration; type: functional; details: Muscle tissue
Summary of the method: (§3)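 Ligand at 1 µM tested directly on guinea pig ileum longitudinal muscle or mouse vas deferens; percent inhibition of the preparation recorded. Mean ± SEM of 3 experiments.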

Mus musculus [9] = species on record: Mus musculus; assay: compound was evaluated for agonist activity in smooth muscle preparation of mouse vas deferens (MVD) at 1 uM concentration; type: functional; details: Muscle tissue; summary of the method: as §3
[10] = molecular target: T1, Delta-type opioid receptor (Rattus norvegicus, UniProt P33533); assay: Compound was evaluated for its effect towards [3H]DSLET binding to Opioid receptor delta 2 at 0.25 nM concentration
[11] = molecular target: Delta-type opioid receptor (Rattus norvegicus) (UniProt P33533); assay: Compound was evaluated for its effect on the [3H]DSLET binding towards Opioid receptor delta 2 at 0.25 nM concentration; activity expressed as Bmax
[12] = molecular target: Delta-type opioid receptor (Rattus norvegicus) (UniProt P33533); assay: Compound was evaluated for its effect towards […] binding to Opioid receptor delta 1 at 0.25 nM concentration activity expressed as Bmax
[13] = molecular target: Delta-type opioid receptor (Rattus norvegicus) (UniProt P33533); assay: Compound was evaluated for its effect on the [3H]DSLET binding towards Opioid receptor delta 2 at 4 nM concentration; activity expressed as Bmax
[14] = molecular target: T1, Delta-type opioid receptor; assay: Compound was evaluated for its effect towards [3H]DPDPE binding to Opioid receptor delta 1 at 0.25 nM concentration expressed as dissociation constant
Mu-type opioid receptor [15] = molecular target: Mu-type opioid receptor (UniProt P35372); assay: Post wash IC50 ratio obtained by dividing the IC50 of the morphine in presence of the antagonist by the IC50 of the agonist alone in the same tissue preparation against opioid receptor mu in guinea pig ileum; type: functional, tissue-based; summary of the method: as §2

Chain of Delta-type opioid receptor (Rattus norvegicus) (P33533 whole entry): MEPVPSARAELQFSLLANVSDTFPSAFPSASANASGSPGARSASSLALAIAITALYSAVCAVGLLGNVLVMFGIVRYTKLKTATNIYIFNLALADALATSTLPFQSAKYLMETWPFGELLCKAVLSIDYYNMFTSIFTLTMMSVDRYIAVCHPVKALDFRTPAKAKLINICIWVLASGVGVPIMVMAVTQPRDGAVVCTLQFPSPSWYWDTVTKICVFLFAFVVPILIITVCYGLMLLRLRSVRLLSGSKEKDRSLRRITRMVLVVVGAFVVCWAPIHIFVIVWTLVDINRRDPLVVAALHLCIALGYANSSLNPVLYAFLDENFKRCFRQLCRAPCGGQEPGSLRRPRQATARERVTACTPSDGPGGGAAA
Chain of Mu-type opioid receptor (P35372 whole entry): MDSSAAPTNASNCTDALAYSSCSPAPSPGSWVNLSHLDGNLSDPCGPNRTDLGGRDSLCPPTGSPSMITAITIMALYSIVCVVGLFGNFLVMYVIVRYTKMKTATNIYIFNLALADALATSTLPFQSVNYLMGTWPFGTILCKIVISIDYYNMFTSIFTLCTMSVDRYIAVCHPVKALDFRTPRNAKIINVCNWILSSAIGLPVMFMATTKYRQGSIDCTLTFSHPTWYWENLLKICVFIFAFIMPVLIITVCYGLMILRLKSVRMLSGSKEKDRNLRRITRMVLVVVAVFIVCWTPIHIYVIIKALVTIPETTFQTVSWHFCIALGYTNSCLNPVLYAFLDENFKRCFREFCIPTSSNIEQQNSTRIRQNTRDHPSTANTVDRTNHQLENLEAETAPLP
Chain of Kappa-type opioid receptor (P41145 whole entry): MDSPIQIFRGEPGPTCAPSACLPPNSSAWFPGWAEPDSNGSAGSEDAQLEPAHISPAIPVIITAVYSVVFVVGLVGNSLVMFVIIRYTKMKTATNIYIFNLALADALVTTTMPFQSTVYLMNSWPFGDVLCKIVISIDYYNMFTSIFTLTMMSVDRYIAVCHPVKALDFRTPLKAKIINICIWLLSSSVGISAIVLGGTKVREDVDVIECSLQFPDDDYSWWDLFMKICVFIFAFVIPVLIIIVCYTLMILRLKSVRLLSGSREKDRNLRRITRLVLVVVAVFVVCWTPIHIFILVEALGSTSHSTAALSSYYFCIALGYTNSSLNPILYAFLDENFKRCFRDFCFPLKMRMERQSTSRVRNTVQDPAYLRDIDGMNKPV
T1 sequence (P33533 whole entry): as the sequence (P33533 whole entry) above

Structure (SMILES): Oc1ccc2c3c1OC1c4[nH]c5cccc(N=C=S)c5c4CC4(O)C(C2)N(CC2CC2)CCC314 (stereo unspecified)
- ED50 ratio (Mus musculus [1]): 1.6
- Ratio [2]: 3.71
- ED50 ratio (Mus musculus [3]): 2.6
- ED50 ratio (Mus musculus [4]): 1.2
- Ratio [5]: 4.59
- Ratio (Mu-type opioid receptor [6]): 0.77
- ED50 ratio (Mus musculus [7]): 1.6
- Ratio [8]: 0.51
- inhibition at 1 µM (Cavia porcellus): 1%
- inhibition at 1 µM (Mus musculus [9]): 24.4%

Structure (SMILES): Oc1ccc2c3c1OC1c4[nH]c5ccc(N=C=S)cc5c4CC4(O)C(C2)N(CC2CC2)CCC314 (stereo unspecified)
- ED50 ratio (Mus musculus [1]): 52.1
- Ratio [2]: 7.71
- ED50 ratio (Mus musculus [3]): 0.6
- ED50 ratio (Mus musculus [4]): 1.3
- Ratio [5]: 6.68
- Ratio (Mu-type opioid receptor [6]): 0.9
- ED50 ratio (Mus musculus [7]): 3.2
- Ratio [8]: 0.93
- inhibition at 1 µM (Cavia porcellus): -2.4%
- inhibition at 1 µM (Mus musculus [9]): 18.8%

Structure (SMILES): Oc1ccc2c3c1OC1c4[nH]c5cc(N=C=S)ccc5c4CC4(O)C(C2)N(CC2CC2)CCC314 (stereo unspecified)
- ED50 ratio (Mus musculus [1]): 6.8
- Ratio [2]: 185
- ED50 ratio (Mus musculus [3]): 9.2
- ED50 ratio (Mus musculus [4]): 1.4
- Ratio [5]: 155
- Ratio (Mu-type opioid receptor [6]): 1.44
- ED50 ratio (Mus musculus [7]): 0.9
- Ratio [8]: 1.04
- inhibition at 1 µM (Cavia porcellus): 12.4%
- inhibition at 1 µM (Mus musculus [9]): 0%

Structure (SMILES): Oc1ccc2c3c1OC1c4[nH]c5c(N=C=S)cccc5c4CC4(O)C(C2)N(CC2CC2)CCC314 (stereo unspecified)
- ED50 ratio (Mus musculus [1]): 3
- Ratio [2]: 16.1
- ED50 ratio (Mus musculus [3]): 3.7
- ED50 ratio (Mus musculus [4]): 2
- Ratio [5]: 7.99
- Kd [10]: 15.7 nM
- Bmax (fM (mg of protein)-1) [11]: 208
- Bmax (fM (mg of protein)-1) [12]: 5.6
- Ratio (Mu-type opioid receptor [6]): 15
- Bmax (fM (mg of protein)-1) [13]: 361
- Kd [14]: 2.3 nM
- ED50 ratio (Mus musculus [7]): 0.8
- Ratio [8]: 0.81
- Ratio (Mu-type opioid receptor [15]): 53
- inhibition at 1 µM (Cavia porcellus): 5.9%
- inhibition at 1 µM (Mus musculus [9]): 31.8%
